Measurements taken from ChEMBL document CHEMBL1141072, “Conformationally constrained analogues of diacylglycerol (DAG). 25. Exploration of the sn-1 and sn-2 carbonyl functionality reveals the essential role of the sn-1 carbonyl at the lipid interface in the binding of DAG-lactones to protein kinase C” (J Med Chem, 2005).

Experiments:
[1] = target: T1, Protein kinase C delta type (Homo sapiens, UniProt Q05655); assay: Inhibition of [3H]PDBu binding to C1b domain of protein kinase C delta with phosphatidylserine
How it was run: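 δC1b domain as GST fusion, expressed in BL-21 (DE3) E. coli and spin-purified. Assay buffer 50 mM Tris-HCl pH 7.4 with 100 μg/ml phosphatidylserine, 4 mg/ml bovine IgG and 1 mM EGTA, plus [3H]PDBu and varied competitor. Incubated 10 min at 18 °C, then precipitated with PEG and pellet counted. Specific binding is total minus binding with 64 μM cold PDBu. Ki reported.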

[2] = target: T1, Protein kinase C delta type; assay: Inhibition of [3H]-PDBu binding to C1b domain of protein kinase C delta without phosphatidylserine
How it was run: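 GST-tagged δC1b expressed in BL-21 (DE3) E. coli and purified on glutathione spin columns, purity checked by SDS-PAGE. Competition with [3H]PDBu run in 50 mM Tris-HCl pH 7.4, 4 mg/ml bovine IgG, 1 mM EGTA, no phosphatidylserine, 10 min at 18 °C. Bound ligand separated by PEG precipitation on ice and counted by scintillation. Nonspecific binding taken with 64 μM unlabeled PDBu. Ki derived.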

[3] = target: Protein kinase C alpha type (Homo sapiens, UniProt P17252); assay: Inhibition of [3H]PDBu binding to recombinant protein kinase C alpha was determined at pH 7.4, 37 degree C for 5 min
How it was run: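 PKCα displacement of [3H]PDBu in 50 mM Tris-HCl, 100 μg/ml phosphatidylserine, 4 mg/ml bovine IgG and 0.1 mM CaCl2, with a range of competitor concentrations. After incubation, chilled 7 min and 35% PEG added, then 10 min on ice and spun at 4 °C. Pellet bound radioactivity counted. Nonspecific binding measured with 64 μM unlabeled PDBu. Expressed as Ki.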

T1 sequence (Q05655 whole entry, the tested form may be a part): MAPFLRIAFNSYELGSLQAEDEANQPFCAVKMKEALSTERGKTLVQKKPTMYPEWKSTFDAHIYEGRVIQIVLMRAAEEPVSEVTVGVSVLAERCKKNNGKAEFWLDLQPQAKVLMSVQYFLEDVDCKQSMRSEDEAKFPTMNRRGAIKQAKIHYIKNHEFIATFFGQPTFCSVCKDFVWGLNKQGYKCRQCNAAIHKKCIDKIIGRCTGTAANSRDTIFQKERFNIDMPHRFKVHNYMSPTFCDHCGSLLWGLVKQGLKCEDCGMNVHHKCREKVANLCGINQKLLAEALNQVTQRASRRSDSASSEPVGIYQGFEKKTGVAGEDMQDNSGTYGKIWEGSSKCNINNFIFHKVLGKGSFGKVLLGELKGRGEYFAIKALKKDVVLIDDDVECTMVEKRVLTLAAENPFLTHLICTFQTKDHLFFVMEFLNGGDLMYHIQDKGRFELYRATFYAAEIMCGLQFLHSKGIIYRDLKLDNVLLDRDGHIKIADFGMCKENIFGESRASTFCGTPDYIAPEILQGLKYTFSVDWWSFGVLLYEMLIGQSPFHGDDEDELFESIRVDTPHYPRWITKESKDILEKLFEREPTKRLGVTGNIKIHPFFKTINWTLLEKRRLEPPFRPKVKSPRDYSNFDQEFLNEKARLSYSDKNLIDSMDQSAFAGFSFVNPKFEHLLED

| Structure (SMILES) | Ki [1] | Ki [2] | Ki [3] |
| --- | --- | --- | --- |
| CC(C)CC(C/C=C1\CC(CO)(COCC(C)(C)C)OC1=O)CC(C)C (stereo unspecified) | 1.89 µM | 101 µM | 14.3 µM |
| CC(C)CC(C/C=C1/CC(CO)(COCC(C)(C)C)OC1=O)CC(C)C (stereo unspecified) | 2.14 µM |  | 5.87 µM |
| CC(C)CC(C/C=C1\CC(CO)(COC(=O)C(C)(C)C)OC1=O)CC(C)C (stereo unspecified) |  | 0.103 µM | 0.00325 µM |
| CC(C)CC(C/C=C1\CC(CO)(COC(=S)C(C)(C)C)OC1=O)CC(C)C (stereo unspecified) | 0.0206 µM | 0.606 µM | 0.113 µM |
| CC(C)CC(C/C=C1/COC(CO)(COC(=O)C(C)(C)C)C1)CC(C)C (stereo unspecified) | 0.219 µM | 6.62 µM | 0.622 µM |
| CC(C)CC(C/C=C1\CC(CO)(COC(=O)C(C)(C)C)OC1=S)CC(C)C (stereo unspecified) | 0.00313 µM | 0.173 µM | 0.0237 µM |
